Activity calls are given as the source filed them.
How the values were obtained:
Mus musculus [1] = test: CNS toxicity in Swiss Webster mouse assessed as effect on motor performance at 100 mg/kg, ip after 40 mins by open field test; format: organism-based; design: dose 100 mg/kg, route intraperitoneal; conditions: in vivo
Procedure, shortened: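 Open-field test 40 min after ip dosing: mice placed singly in 40 × 60 × 50 cm box with 12 floor squares; squares crossed with all four paws counted over 3 min; n = 6; one-way ANOVA with Tukey.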

Mus musculus [2] = test: CNS toxicity in Swiss Webster mouse assessed as effect on motor performance at 100 mg/kg, ip after 40 mins by rotarod test; format: organism-based; design: dose 100 mg/kg, route intraperitoneal; conditions: in vivo
Procedure, shortened: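 Rota-rod test: 3 cm bar at 8 rpm; mice pre-selected 24 h earlier by remaining on bar for two consecutive 120 s periods; placed on rod 40 min after ip dosing; time on bar recorded up to 120 s; n = 6; one-way ANOVA with Tukey.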

Mus musculus [3] = test: Antinociceptive activity in Swiss Webster mouse assessed as increase in reaction time at 100 mg/kg, ip measured after 3 hrs by tail flick test; format: functional, organism-based; design: dose 100 mg/kg
Procedure, shortened: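 Mice habituated to restraint cylinder 20 min/day for 5 days; distal 2 cm of tail immersed in 48 ± 0.5 °C water; tail withdrawal latency measured before and after ip dosing (5% DMSO/saline vehicle); 10 s cutoff; n = 6; two-way ANOVA with Bonferroni.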

Mus musculus [4] = test: Antiinflammatory activity in Swiss Webster mouse assessed as reduction in hyperalgesia at 100 mg/kg, ip dosed 40 mins before CFA injection and measured 2 to 6 hrs post CFA stimulus; format: functional, organism-based; design: dose 100 mg/kg
Procedure, shortened: (§1)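 Male Swiss Webster mice (22−28 g) given drug ip in 5% DMSO/saline (dexamethasone in 10% ethanol/saline) 40 min before 20 μL CFA (1 mg/mL heat-killed M. tuberculosis in paraffin oil/mannide monooleate) sc into right hind paw plantar region. Mechanical threshold by von Frey filaments, up−down method, at 2, 4 and 6 h; n = 6; two-way ANOVA with Bonferroni.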

Mus musculus [5] = test: Antinociceptive activity in Swiss Webster mouse assessed as inhibition of acetic acid-induced abdominal constrictions at 25 to 100 mg/kg, ip dosed 40 mins before acetic acid injection; format: functional, organism-based; conditions: Abdomen
Procedure, shortened: (§2)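 Male Swiss Webster mice dosed ip (5% DMSO in saline vehicle) 40 min before ip acetic acid 0.8% v/v, 10 mL/kg; writhes (abdominal contraction with hind-limb stretching) counted over 0−30 min; mean writhing score, n = 10 per group; ANOVA with Tukey.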

Mus musculus [6] = test: Antiinflammatory activity in Swiss Webster mouse assessed as reduction in paw edema at 100 mg/kg, ip dosed 40 mins before CFA injection and measured 2 hrs post CFA stimulus; format: functional, organism-based; design: dose 100 mg/kg
Procedure, shortened: (§3)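 Male Swiss Webster mice, ip pretreatment in 5% DMSO/saline 40 min before intraplantar CFA (20 μL, 1 mg/mL heat-killed M. tuberculosis). Paw volume measured by plethysmometer before and 2, 4, 6 h after CFA; edema expressed as percent increase in paw volume; n = 6 mice/group; two-way ANOVA with Bonferroni.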

Mus musculus [7] = test: Antinociceptive activity in Swiss Webster mouse assessed as inhibition of formalin-induced late phase pain response at 25 to 100 mg/kg, ip dosed 40 mins before formalin injection; format: functional, organism-based
Procedure, shortened: (§4)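 Mice acclimated 30 min in chamber, dosed ip 40 min before sc injection of 20 μL 2.5% formalin into dorsal hind paw; licking time of injected paw scored 0−10 min (early phase) and 10−30 min (late phase); n = 7−10; ANOVA with Tukey.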

Mus musculus [8] = test: Antinociceptive activity in Swiss Webster mouse assessed as increase in latency time at 100 mg/kg, ip measured after 0.5 hrs by hot plate test; format: functional, organism-based; design: dose 100 mg/kg
Procedure, shortened: (§5)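 Hot plate held at 55 ± 1 °C; male Swiss Webster mice; reaction time to hind paw licking or jumping recorded before and after ip dosing (vehicle 5% DMSO in saline); data as difference from baseline; 10 s cutoff; n = 6; two-way ANOVA with Bonferroni.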

Mus musculus [9] = test: Antiinflammatory activity in Swiss Webster mouse assessed as reduction in paw edema at 100 mg/kg, ip dosed 40 mins before CFA injection and measured 2 to 6 hrs post CFA stimulus; format: functional, organism-based; design: dose 100 mg/kg; procedure, shortened: as §3
Mus musculus [10] = test: Antinociceptive activity in Swiss Webster mouse assessed as inhibition of acetic acid-induced abdominal constrictions at 25 mg/kg, ip dosed 40 mins before acetic acid injection; format: functional, organism-based; design: dose 25 mg/kg; conditions: Abdomen; procedure, shortened: as §2
Mus musculus [11] = test: Reduction in IL1-beta level in Swiss Webster mouse 100 mg/kg, ip dosed 40 mins before CFA injection and measured 3 hrs post CFA stimulus by ELISA method; format: functional, organism-based; design: dose 100 mg/kg; conditions: at 100 mg/kg
Procedure, shortened: (§6)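 Mice dosed ip 40 min before intraplantar CFA; paw skin removed under terminal halothane anesthesia; proteins extracted at 100 mg tissue/mL PBS with 0.4 M NaCl, 0.05% Tween 20 and protease inhibitors; centrifuged 3000g for 10 min; supernatant IL-1β or TNF-α measured by ELISA as pg/mL; n = 6.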

Mus musculus [12] = test: Antinociceptive activity in Swiss Webster mouse assessed as inhibition of formalin-induced late phase pain response at 50 to 100 mg/kg, ip dosed 40 mins before formalin injection; format: functional, organism-based; procedure, shortened: as §4
Mus musculus [13] = test: Antinociceptive activity in Swiss Webster mouse assessed as increase in latency time at 100 mg/kg, ip measured after 0.5 to 2 hrs by hot plate test; format: functional, organism-based; design: dose 100 mg/kg; procedure, shortened: as §5
Mus musculus [14] = test: Antiinflammatory activity in Swiss Webster mouse assessed as reduction in paw edema at 50 to 100 mg/kg, ip dosed 40 mins before CFA injection and measured 2 to 4 hrs post CFA stimulus; format: functional, organism-based; procedure, shortened: as §3
Mus musculus [15] = test: Antiinflammatory activity in Swiss Webster mouse assessed as reduction in hyperalgesia at 100 mg/kg, ip dosed 40 mins before CFA injection and measured 4 to 6 hrs post CFA stimulus; format: functional, organism-based; design: dose 100 mg/kg; procedure, shortened: as §1
Mus musculus [16] = test: Reduction in TNFalpha level in Swiss Webster mouse 100 mg/kg, ip dosed 40 mins before CFA injection and measured 3 hrs post CFA stimulus by ELISA method; format: functional, organism-based; design: dose 100 mg/kg; conditions: at 100 mg/kg; procedure, shortened: as §6
Mus musculus [17] = test: Antiinflammatory activity in Swiss Webster mouse assessed as reduction in hyperalgesia at 100 mg/kg, ip dosed 40 mins before CFA injection and measured 2 hrs post CFA stimulus; format: functional, organism-based; design: dose 100 mg/kg; procedure, shortened: as §1
Mus musculus [18] = test: Antinociceptive activity in Swiss Webster mouse assessed as inhibition of formalin-induced early phase pain response at 50 to 100 mg/kg, ip dosed 40 mins before formalin injection; format: functional, organism-based; procedure, shortened: as §4
Mus musculus [19] = test: Antinociceptive activity in Swiss Webster mouse assessed as inhibition of formalin-induced late phase pain response at 50 mg/kg, ip dosed 40 mins before formalin injection; format: functional, organism-based; design: dose 50 mg/kg; procedure, shortened: as §4
Mus musculus [20] = test: Antinociceptive activity in Swiss Webster mouse assessed as inhibition of formalin-induced early phase pain response at 50 mg/kg, ip dosed 40 mins before formalin injection; format: functional, organism-based; design: dose 50 mg/kg; procedure, shortened: as §4

C[C@]12C(=O)C=CCC1=CC[C@@H]1[C@@H]2CC[C@]2(O)C(=O)O[C@@]3(C)[C@H]4C[C@]5(C)[C@@H](CO[C@@]16O[C@@]32[C@H]5C6=O)C(=O)O4 [PHYSALIN B]
Activity (Mus musculus [1]): Non-toxic | Activity (Mus musculus [2]): Non-toxic | Activity (Mus musculus [3]): Active | inhibition (Mus musculus [4]): inactive | inhibition (Mus musculus [5]): Dose-dependent effect | inhibition (Mus musculus [6]): Active | inhibition (Mus musculus [7]): Active

C[C@@]12C[C@H]3OC(=O)[C@@H]1CO[C@@]14O[C@]5([C@H]2C1=O)[C@@](O)(CC[C@H]1[C@H]4C[C@@H](O)[C@@]2(O)CC=CC(=O)[C@]12C)C(=O)O[C@@]35C [PHYSALIN D]
Activity (Mus musculus [1]): Non-toxic | Activity (Mus musculus [2]): Non-toxic | Activity (Mus musculus [8]): Active | inhibition (Mus musculus [4]): inactive | inhibition (Mus musculus [5]): Dose-dependent effect | inhibition (Mus musculus [9]): inactive | inhibition (Mus musculus [7]): Active

C[C@@]12C[C@H]3OC(=O)[C@@H]1CO[C@]14O[C@]5([C@H]2C1=O)[C@@](O)(CC[C@H]1[C@H]4C[C@H]2O[C@]24CC=CC(=O)[C@]14C)C(=O)O[C@@]35C [PHYSALIN F]
inhibition (Mus musculus [10]): Active | inhibition (Mus musculus [11]): inactive | inhibition (Mus musculus [12]): Active | Activity (Mus musculus [1]): Non-toxic | Activity (Mus musculus [13]): Active | inhibition (Mus musculus [14]): Active | inhibition (Mus musculus [15]): inactive | Activity (Mus musculus [2]): Non-toxic | Activity (Mus musculus [3]): Active | inhibition (Mus musculus [16]): Active | inhibition (Mus musculus [17]): Active | inhibition (Mus musculus [18]): Active

C[C@]12C(=O)C=CC=C1[C@@H](O)C[C@@H]1[C@@H]2CC[C@@]2(O)C(=O)O[C@@]3(C)[C@H]4C[C@]5(C)[C@@H](CO[C@@]16O[C@]23[C@H]5C6=O)C(=O)O4 [PHYSALIN G]
inhibition (Mus musculus [19]): Active | Activity (Mus musculus [1]): Non-toxic | Activity (Mus musculus [13]): Active | Activity (Mus musculus [2]): Non-toxic | Activity (Mus musculus [3]): Active | inhibition (Mus musculus [4]): inactive | inhibition (Mus musculus [20]): Active | inhibition (Mus musculus [5]): Dose-dependent effect | inhibition (Mus musculus [9]): inactive

Reference: ChEMBL document CHEMBL3351240, “Antinociceptive properties of physalins from Physalis angulata” (J Nat Prod, 2014)
